Measurements reported in ChEMBL document CHEMBL1122328, “Hypolipidemic activity of phthalimide derivatives. 2. N-phenylphthalimide and derivatives” (1983).

How the values were obtained:
Mus musculus [1] = assay: Effect on mg of lipid from CF1 male mice after 16 days at a dose of 10 (mg/kg/day); type: functional
Outline: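 CF1 male mice dosed ip for 16 days at 10–60 (mg/kg)/day; liver taken and 10% homogenate made in 0.25 M sucrose + 0.001 M EDTA; aliquot extracted by Folch and Bligh–Dyer methods, mg lipid weighed, cholesterol measured by Liebermann–Burchard method; n = 6; % of 1% CMC control.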

Mus musculus [2] = assay: In vitro effect on CF1 male mouse on phosphatidate phosphohydrolase after 16 days at a dose of 60 (mg/kg)/day; type: functional
Outline: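 CF1 male mice dosed ip daily for 16 days, drug suspended in 1% carboxymethylcellulose; liver taken as 10% homogenate in 0.25 M sucrose + 0.001 M EDTA. Phosphatidate phosphohydrolase measured as inorganic phosphate released from phosphatidic acid after 30 min, developed with ascorbic acid/ammonium molybdate, read at 820 nm. Expressed as % of 1% CMC vehicle control; N = 6.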

Mus musculus [3] = assay: In vitro effect on CF1 male mouse onAc-CoA carboxylase after 16 days at a dose of 20 (mg/kg)/day; type: functional; conditions: in the assay text read “In vivo” for “In vitro”
Outline: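 Mice (CF1 males) given agent ip daily for 16 days in 1% carboxymethylcellulose; liver 10% homogenate in 0.25 M sucrose + 0.001 M EDTA. Acetyl-CoA carboxylase first polymerized 30 min at 37 °C, then incubated 30 min at 37 °C with sodium [14C]bicarbonate (41.0 mCi/mmol); incorporated label counted. Activity as % of vehicle control; N = 6.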

Mus musculus [4] = assay: In vitro effect on CF1 male mouse on Ac-CoA synthetase after 16 days at a dose of 20 (mg/kg)/day; type: functional
Outline: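 In vivo enzyme study. CF₁ male mice were dosed ip for 16 days in 1% CMC, and liver was homogenised to 10% in 0.25 M sucrose with 0.001 M EDTA. Enzymes assayed: acetyl-CoA synthetase as hydroxamate at 540 nm after 30 min at 37 °C; HMG CoA reductase with [1-¹⁴C]acetate in 9000g supernatant for 60 min at 37 °C; fatty acid synthetase with [2-¹⁴C]malonyl-CoA; acyltransferase with [³H]glycerol 3-phosphate and microsomes for 10 min; phosphatidate phosphohydrolase as released phosphate at 820 nm after 30 min. N = 6; reported as % control.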

Rattus norvegicus [5] = assay: Effect on very low density Protein Holtzman rats after 14 days administration; type: functional
Outline: (§1)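 Holtzman male rats (~400 g) received drug at 20 (mg/kg)/day for 14 days. On day 14, blood was collected from the abdominal aorta and serum was separated by centrifugation at 3500 rpm. Lipid content of the lipoprotein fractions was then determined.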

Rattus norvegicus [6] = assay: Effect on very low density cholesterol Holtzman rats after 14 days administration; type: functional; outline: as §1
Rattus norvegicus [7] = assay: Effect on low density Phospholipids Holtzman rats after 14 days administration; type: functional
Outline: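 Holtzman male rats (~400 g) given drug at 20 (mg/kg)/day for 14 days; on day 14 blood taken from the abdominal aorta and serum separated by centrifugation at 3500 rpm; lipid and protein content of the lipoprotein fractions measured.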

Mus musculus [8] = assay: In vivo effect on CF1 male mouse on Lipid content after 16 days at a dose of 40 (mg/kg)/day

CC(=O)c1ccccc1N1C(=O)c2ccccc2C1=O
Control (Mus musculus [1]): 84%
Control (Mus musculus [2]): 98%
Control (Mus musculus [3]): 41%
Control (Mus musculus [4]): 46%
Control (Rattus norvegicus [5]): 66%
Control (Rattus norvegicus [6]): 85%
Control (Rattus norvegicus [7]): 87%
Control (Mus musculus [8]): 80%
